Reference: ChEMBL document CHEMBL4513216, “Probing the Open Global Health Chemical Diversity Library for Multistage-Active Starting Points for Next-Generation Antimalarials” (ACS Infect Dis, 2020)

Test: Toxicity liver stage against HepG2, at 10uM
Type: cell-based
Parameters: test concentration 10 uM, cell line HepG2-A16-CD81EGFP
Conditions: human, HepG2-A16-CD81EGFP cells; read-out: INHIBITION
Method in brief: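 Uninfected HepG2-A16-CD81EGFP cells, 3 × 10^3 per well, 1536-well, plated on prespotted compound at 10 μM final, parasite-free screening media added to match infected plates; puromycin 10 μM positive, DMSO 0.5% negative; run in parallel with 48 h PbLuc assay at 37 °C, 5% CO2; viability by CellTiter-Glo luminescence, normalized to controls.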

SMILES | cytotoxicity at 10 µM [%]
Cc1ccc(NC(=O)Nc2c[nH]c(=O)[nH]c2=O)c(Cl)c1 | -4.28
CN(Cc1cccc(C(F)(F)F)c1)Cc1nc(-c2cnccn2)no1 | 1.35
F[C@@H]1CN(CC2CC2)C[C@@H]1OCc1nc2ccc(C(F)(F)F)cc2[nH]1 | -6.22
O=S(=O)(c1ccc(Cl)cc1)N1CCOC[C@H](Oc2cnccn2)C1 | -2.57
O=S(=O)(c1ccc(F)cc1)N1CCOC[C@H](Oc2cnccn2)C1 | 5.88
CCOC(=O)c1nc(CC(=O)Nc2ccc3cc[nH]c3c2)no1 | 7.12
Cc1nn(C)cc1CC(C#N)C(=O)Nc1cccc(O)c1 (centres undefined) | 2.8
CC(C)n1c(=O)c2ccccc2n(CCN2CCCCC2)c1=O | -16.6
COc1cccc(C(=O)Nc2n[nH]c(C3CCCO3)n2)c1 (centres undefined) | 6
COc1ncccc1C(=O)NCCn1nc(C)ccc1=O | -7.69
Cc1cc(C)n(CC(=O)NCc2ccccn2)n1 | 3.86
COc1nn(C)cc1C(=O)NCC(=O)Nc1cccnc1 | -8.75
CCCc1nnsc1C(=O)NCC1CCN(C(=O)c2ccncc2)CC1 | 16.2
O=C(CN1C(=O)CCC1=O)N1Cc2cncnc2C1 | -8.33
CN1CCN(Cc2cccnc2)C(=O)C12CCN(S(C)(=O)=O)CC2 | 0.611
CC(C)CC(=O)N1CCCC2(CC(C(=O)Nc3ccccc3)=NO2)C1 (centres undefined) | 1.46
O=C(c1cscn1)N1C[C@H](OCc2cccnc2)[C@H]2COC[C@H]21 | -2.07
Cc1ccnc(OC[C@]23COC[C@H]2CN(C(=O)C2=CCCCC2)C3)n1 | 0.325
CCS(=O)(=O)N1C[C@H]2CN(Cc3cccc(F)c3)C(=O)[C@H]2C1 | 0.442
CN(C)c1ncc(-c2cc(C(=O)N3CCCC3)n(CC3CC3)c2)cn1 | -0.376
COCC(=O)N1CC[C@H]2N(C)CC[C@@]2(C(=O)Nc2ccccc2)CC1 | 3.48
CCCC(=O)N1CCC2(CC1)CC(NC(C)=O)c1ccccc1O2 (centres undefined) | 5.08

SMILES | cytotoxicity at 10 µM [%]
c1nc(N2CCCC2)cnc1C1CCNCC1 | -3.87
CC(C)C(NC(=O)C1CC1)c1cc(O)nc(-c2cccnc2)n1 (centres undefined) | 5.18
Cc1nn(CCC(=O)NC2CCCOC2)c(C)c1C (centres undefined) | 2.06
CC(C)(C)C(=O)N1CCC(c2cnc(-c3cn[nH]c3)cn2)CC1 | 1.16
CCc1nc(-c2cncnc2C2CCNC2)no1 (centres undefined) | 1.45
c1cncc(CN2CCC(c3csc4nccn34)CC2)c1 | 2.9
CO[C@H]1CN(S(=O)(=O)c2ccccc2F)C[C@@]12CCCO2 | -3.08
CCC(=O)c1ccc(OCC(=O)NCC2CCCO2)cc1 (centres undefined) | -52.1
CN(Cc1ccc(F)cc1)C(=O)c1ccoc1CN1CCNC(=O)C1 | -3.57
CNC(=O)CN(C)S(=O)(=O)c1c(Br)cc2[nH]c(=O)oc2c1Cl | 1.36
O=C(CCNC(=O)C1=Cc2ccccc2OC1)Nc1cccnc1 | -0.956
O=C1OCCC1N1CCN(c2cnccn2)CC1 (centres undefined) | -0.0916
COC(=O)c1ccc(Cn2cccc(C(F)(F)F)c2=O)s1 | -8.03
O=C1CCN(C(=O)NCc2cccc(Oc3ccccc3)c2)CCN1 | 4.11
COc1ccc(C(=O)N(C2CC2)C2CC(=O)NC2=O)cc1 (centres undefined) | -10.7
CC(C)N1CC(C(=O)NC(C)(C)CNC(=O)OC(C)(C)C)CC1=O (centres undefined) | -9.96
CC(C)(C)S(=O)(=O)CCNC(=O)NCCCc1cccc(F)c1 | 17
COC(=O)c1cccc(S(=O)(=O)N2CSCC2C(=O)N(C)C2CC2)c1 (centres undefined) | 5.15
CC(=O)NCCC(=O)Nc1cccc(N2CCN(CC3CC3)CC2)c1 | -5.62
COC(=O)COc1cc(NCc2c(C)noc2C)c(Cl)cc1C | 3.2
O=C(COc1ccccc1)NCC1CC1 | 7.76
Cc1ccc(S(=O)(=O)NC(=O)CCc2cscn2)cc1Cl | 8.9

SMILES | cytotoxicity at 10 µM [%]
COC(C)(C)CNC(=O)N(C)Cc1nc(-c2ccccc2)c[nH]1 | 8.07
CNC(=O)c1cccc(CCNC(=O)N2CCc3ccccc3C2)c1 | 6.72
Cc1ccc(CNc2ccc(C(=O)N3CCNC(=O)C3)cn2)cc1 | 4.64
Cc1ccc(S(=O)(=O)N2CCn3nc(C)nc3C2)c(Cl)c1 | 5.09
CC1(CCNC(=O)NCc2ccsc2)OCCO1 | -6.21
CCOCCN(C)C(=O)Nc1cccc2c1CCN(CC)C2 | -49.3
NC(=O)c1ccc(S(=O)(=O)NCCc2ccccn2)cc1 | -16
Cc1nnc(NC(=O)NCCCN2CCC(C(N)=O)CC2)s1 | 5.61
O=C(c1ncoc1-c1ccco1)N1CCCN(c2ncccn2)CC1 | 2.7
Cn1ncnc1NS(=O)(=O)c1ccc(F)cc1Cl | 5.73
O=C(Nc1ccc(F)cc1)C1CSCN1 (centres undefined) | -2.76
CCOC(=O)Cn1ccc2cc(NC(=O)N3CCSCC3)ccc21 | 9.68
CN(CCn1cccn1)c1cc(C(F)(F)F)nc(-c2cccnc2)n1 | -3.63
CCCn1nc(-c2nc(C3CC3)no2)ccc1=O | 1.77
CN(C)Cc1nc(-n2cnc(C(=O)NC3CCCC3)c2)n2ccccc12 | 7.75
Cc1ccn2c(F)c(C(=O)N3CCC4(CCCN(C)C4=O)C3)nc2c1 (centres undefined) | 2.51
c1ccc(C(CNc2ncccn2)N2CCOCC2)nc1 (centres undefined) | -47.5
COCCN(C)C[C@@H]1CN(C(=O)c2cccc(C#N)c2)C[C@@H]1CO | 14.5
CCn1ccnc1CN1CCCC(CO)(CCCc2ccccc2)C1 (centres undefined) | -4.84
CCOC(=O)CNC(=O)N1CCCC(CNC(=O)c2ccco2)C1 (centres undefined) | -10.9
CCC(=O)Nc1cccc(OCC(=O)N(C)Cc2nc(C)c[nH]2)c1 | -4.54
CCN1CCCC(C)(C(=O)NCCc2nnc(C)[nH]2)C1 (centres undefined) | 1.1

SMILES | cytotoxicity at 10 µM [%]
CCC(Cn1ccc2[nH]c(=O)c(C#N)cc2c1=O)OC (centres undefined) | 2.33
COCCC1(C(=O)O)CCCN(Cc2ccccc2OCCO)C1 (centres undefined) | -40.9
CC(C)(C)CN1CCN(CC2CC2)C(CCO)C1 (centres undefined) | -2.42
Cc1ccc(CN2CCN(CC(=O)N(C)C)[C@@H]3CS(=O)(=O)C[C@@H]32)cc1C | 1.18
CCN1CCN(S(=O)(=O)N2CCCCCC2)[C@H]2CS(=O)(=O)C[C@H]21 | 1.58
Cc1ccnc(NCCCN2CCc3ccccc32)n1 | 0.979
COc1ccc(C(=O)N2C[C@@H](C(=O)O)[C@H](c3ccccc3C)C2)c(O)c1 | -4.31
Cc1csc(CCCNC(=O)[C@H]2CNC[C@@H](C(=O)N3CCCC3)C2)n1 | -15.9
O=C(CCC1CC1)N1C[C@@H](CN2CCCC2)[C@@H](CO)C1 | -4.43
Cc1cc(C(=O)O)cc(S(=O)(=O)Nc2ccc3c(c2)OCCCO3)c1C | -4.72
Cc1cc(C)n(CC2CCCN2CCCS(C)(=O)=O)n1 (centres undefined) | -3.48
Cc1cc(CN2CCCC(Cn3cncn3)C2)no1 (centres undefined) | -2.12
O=C(c1nccc2ccccc12)N1CCCCC1Cn1cccn1 (centres undefined) | -4.31
Cc1cc(C)n(CC2CCCN2C(=O)c2ccnc(N(C)C)c2)n1 (centres undefined) | -16.8
CN(C(=O)c1ccc(Cl)cc1)C1CCN(c2ccccn2)CC1 | -21
Cc1ccccc1CCNC(=O)N1CCCC(c2nncn2C)C1 (centres undefined) | -29.8
CCCOc1cccc(NS(=O)(=O)c2cc(C(=O)O)cs2)c1 | 1.09
Cc1cc(CNc2ccc(C(=O)N3CCCC(C)C3)cc2C)no1 (centres undefined) | -3.92
CCOc1ccc(Cl)c(C(=O)N2CCN(CCO)CC2)n1 | -5.15
CC(=O)NCCNC(=O)c1sc(-c2ccc(C)cc2C)nc1C | -7.62
Cc1ccc(NC2CCN(C(=O)Cn3nc(C)cc3C)CC2)nn1 | -1.81
Cc1oc(C)c(C(=O)NCc2ccccc2S(=O)(=O)N(C)C)c1C | 1.97

SMILES | cytotoxicity at 10 µM [%]
COCCOc1ccc(NC(=O)C2CC(=O)N(C)C2)cn1 (centres undefined) | -5.31
CN(CCNC(=O)c1scnc1Cl)c1ccccc1 | 6.88
CC(C)c1nnc2n1CCN(C(=O)c1ccc(OCC(N)=O)cc1)C2 | -4.84
O=C1CCC2(CCC(NC3CCOC3)CC2)N1Cc1ccncc1 (centres undefined) | 3.61
Cc1ccc(C(=O)N2CCC3(CC2)COC(COc2cccnc2)C3)o1 (centres undefined) | -3.16
c1cncc(-c2ncnc3c2CCN(Cc2ccsc2)CC3)c1 | 8.74
O=C(Cc1ccccc1)N1CC[C@H]2[C@@H]1CCC(=O)N2Cc1ccncc1 | 3.07
CN(C)CCN1C[C@@H]2CN(C(=O)c3ccsc3)C[C@@H]2C1=O | -7.79
Cn1cc(C(=O)N[C@@H]2CN(Cc3cccnc3)[C@@H]3CCCO[C@@H]32)cn1 | 1.18
Cn1ccnc1CN1CCC2(CC1)CC(Oc1cccnc1)C2 | -20.7
O=C(c1ccco1)N1CCOCC2(C1)CN(c1cccnc1)C(=O)CO2 (centres undefined) | 5.88
O=C(N1CCCC1)N1CCC[C@]2(C[C@@H](Oc3ncccc3F)CO2)C1 | -0.269
CN(C)Cc1cncc2c1CCN(C1CCOCC1)C2 | 11.1
CN(C)[C@@H]1CN(C(=O)Cc2cccc(F)c2)[C@@H]2CCCO[C@H]12 | 1.37
CN(C)[C@@H]1CCN(C(=O)Cc2ccc(F)cc2)[C@H]1Cc1cnn(C)c1 | 4.58
O=C(Cc1ccccn1)NCC1OCCc2cn(CC3CC3)nc21 (centres undefined) | 7.51
Cn1ccc(C(=O)N2C[C@H]3CCC[C@@]3(COCc3cccnc3)C2)n1 | 6.87
CC(C)CC(=O)N1C[C@@H]2CCN(c3cnccn3)C[C@@H]2C1 | 3.44
CC1(C)CC(n2cc3nc(N)[nH]cc-3c2=O)CC(C)(C)N1 | -12.8
CC(C)=CCN1C[C@@H]2CC[C@H]1CN(C(=O)c1c[nH]c(=O)c(Cl)c1)C2 | -14.5
O=c1occ(CN2CCOCC2)c(O)c1CN1CCOCC1 | -12.1
